Source: PMC4136667 (Journal of Medicinal Chemistry, 2014)

Target: human ΔF508–CFTR (Homo sapiens, UniProt P13569, DEL508-508)
Assay: ΔF508–CFTR corrector activity assay
Type: cell-based
Details: for Corrector activity (in words): ΔF508–CFTR FRT cells; for Vmax higher than benchmark bithiazole corr4a: difference to corr4a (475 μM/s); for Increase of Vmax compared to benchmark bithiazole corr4a: relative to corr4a
Procedure, shortened: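 FRT cells stably coexpressing human ΔF508–CFTR and YFP-H148Q/I152L were grown 24 h at 37 °C, then exposed 16–20 h to test compound at various concentrations, with DMSO vehicle and a bithiazole positive control. Cells were PBS-washed and given forskolin (20 μM) plus genistein (50 μM) for 20 min. Fluorescence (ex 500, em 535 nm) was recorded 2 s before and 12 s after adding iodide-for-chloride PBS. Initial rate came from an exponential fit, normalized to initial fluorescence. Vmax came from Hill fitting of concentration–activity data.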

Row | Compound | Corrector activity (in words) | Vmax higher than benchmark bithiazole corr4a | Increase of Vmax compared to benchmark bithiazole corr4a
1 | COc1ccc(Cl)cc1Nc1nc2c(s1)CCCCc1nc(N)sc1-2 [8a, N9-(5-Chloro-2-methoxyphenyl)-4,5,6,7-tetrahydrocycloocta[1,2-d:3,4-d′]bis(thiazole)-2,9-diamine] | modest correctors |  | 
2 | COc1ccc(Cl)cc1Nc1nc2c(s1)CCCc1nc(N)sc1-2 [7a, N8-(5-Chloro-2-methoxyphenyl)-5,6-dihydro-4H-cyclohepta[1,2-d:3,4-d′]bis(thiazole)-2,8-diamine] | modest correctors |  | 
3 | COc1ccc(Cl)cc1Nc1nc2c(s1)CCCCc1nc(NC(=O)C(C)C)sc1-2 [10c, N-(9-((5-Chloro-2-methoxyphenyl)amino)-4,5,6,7-tetrahydrocycloocta [1,2-d:3,4-d′]bis(thiazole)-2-yl)isobutyramide] |  | 200 µM/s | 1.5 fold
4 | COC(=O)CCC(=O)Nc1nc2c(s1)-c1nc(Nc3cc(Cl)ccc3OC)sc1CCC2 [9e, Methyl 4-((8-((5-chloro-2-methoxyphenyl)amino)-5,6-dihydro-4H-cyclohepta[1,2-d:3,4-d′]bis(thiazole)-2-yl)amino)-4-oxobutanoate] |  | 200 µM/s | 1.5 fold
